According to ChEMBL document CHEMBL4689842, “EUbOPEN Chemogenomics Library wave 1” (2021):

Tested on: U2OS
Test: Multiplex assay against U2OS
Assay type: toxicity, cell-based
Settings: human
How it was run: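 Four dyes were applied at seeding to live cells: Hoechst33342, BioTracker Green Microtubule Cytoskeleton Dye, MitoTracker Red and Annexin V Alexa Fluor 680. Imaging after compound addition used a CQ1 microscope at 37°C and 5% CO2. CellPathfinder machine-learning gating then sorted cells into Hoechst high-intensity objects or normal cells, normal cells into healthy, pyknosed or fragmented nuclei, and pyknosed cells into mitotic or apoptotic, with tubulin, mitochondrial-mass and membrane-permeability phenotypes given as per cents of healthy-nucleus cells.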

[1] = 12 h, 1 µM, compound concentration 1 uM, replicate 1
[2] = 12 h, 1 µM, compound concentration 1 uM, replicate 2
[3] = 12 h, 10 µM, compound concentration 10 uM, replicate 1
[4] = 12 h, 10 µM, compound concentration 10 uM, replicate 2
[5] = 24 h, 1 µM, compound concentration 1 uM, replicate 1
[6] = 24 h, 1 µM, compound concentration 1 uM, replicate 2
[7] = 24 h, 10 µM, compound concentration 10 uM, replicate 1
[8] = 24 h, 10 µM, compound concentration 10 uM, replicate 2
[9] = 48 h, 1 µM, compound concentration 1 uM, replicate 1
[10] = 48 h, 1 µM, compound concentration 1 uM, replicate 2
[11] = 48 h, 10 µM, compound concentration 10 uM, replicate 1
[12] = 48 h, 10 µM, compound concentration 10 uM, replicate 2

SMILES: CC[C@H](C)C(=O)O[C@H]1C[C@@H](C)C=C2C=C[C@H](C)[C@H](CC[C@@H]3C[C@@H](O)CC(=O)O3)[C@H]21 [LOVASTATIN]
- Population Apoptotic (%) [1]: 21%
- Population Fragmented Nuclei (%) [1]: 13%
- Population Healthy Nuclei (%) [1]: 76%
- Population Hoechst High Intensity Objects (%) [1]: 12%
- Population Membrane Permeable-Phenotype (%) [1]: 7%
- Population Mitochondria Different-Phenotype (%) [1]: 5%
- Population Mitotic Cells (%) [1]: 78%
- Population Normal (%) [1]: 87%
- Population Pyknosed Nuclei (%) [1]: 9%
- Population Tubulin-Different-Phenotype (%) [1]: 13%
- Total Cell Count [1]: 140
- Population Apoptotic (%) [2]: 25%
- Population Fragmented Nuclei (%) [2]: 22%
- Population Healthy Nuclei (%) [2]: 68%
- Population Hoechst High Intensity Objects (%) [2]: 11%
- Population Membrane Permeable-Phenotype (%) [2]: 3%
- Population Mitochondria Different-Phenotype (%) [2]: 6%
- Population Mitotic Cells (%) [2]: 75%
- Population Normal (%) [2]: 88%
- Population Pyknosed Nuclei (%) [2]: 8%
- Population Tubulin-Different-Phenotype (%) [2]: 3%
- Total Cell Count [2]: 87
- Population Apoptotic (%) [3]: 31%
- Population Fragmented Nuclei (%) [3]: 20%
- Population Healthy Nuclei (%) [3]: 68%
- Population Hoechst High Intensity Objects (%) [3]: 10%
- Population Membrane Permeable-Phenotype (%) [3]: 9%
- Population Mitochondria Different-Phenotype (%) [3]: 14%
- Population Mitotic Cells (%) [3]: 68%
- Population Normal (%) [3]: 89%
- Population Pyknosed Nuclei (%) [3]: 11%
- Population Tubulin-Different-Phenotype (%) [3]: 12%
- Total Cell Count [3]: 163
- Population Apoptotic (%) [4]: 100%
- Population Fragmented Nuclei (%) [4]: 4%
- Population Healthy Nuclei (%) [4]: 90%
- Population Hoechst High Intensity Objects (%) [4]: 8%
- Population Membrane Permeable-Phenotype (%) [4]: 10%
- Population Mitochondria Different-Phenotype (%) [4]: 12%
- Population Mitotic Cells (%) [4]: 0%
- Population Normal (%) [4]: 91%
- Population Pyknosed Nuclei (%) [4]: 4%
- Population Tubulin-Different-Phenotype (%) [4]: 20%
- Total Cell Count [4]: 54
- Population Apoptotic (%) [5]: 18%
- Population Fragmented Nuclei (%) [5]: 6%
- Population Healthy Nuclei (%) [5]: 84%
- Population Hoechst High Intensity Objects (%) [5]: 7%
- Population Membrane Permeable-Phenotype (%) [5]: 6%
- Population Mitochondria Different-Phenotype (%) [5]: 8%
- Population Mitotic Cells (%) [5]: 81%
- Population Normal (%) [5]: 92%
- Population Pyknosed Nuclei (%) [5]: 8%
- Population Tubulin-Different-Phenotype (%) [5]: 14%
- Total Cell Count [5]: 144
- Population Apoptotic (%) [6]: 40%
- Population Fragmented Nuclei (%) [6]: 22%
- Population Healthy Nuclei (%) [6]: 70%
- Population Hoechst High Intensity Objects (%) [6]: 9%
- Population Membrane Permeable-Phenotype (%) [6]: 0%
- Population Mitochondria Different-Phenotype (%) [6]: 4%
- Population Mitotic Cells (%) [6]: 60%
- Population Normal (%) [6]: 90%
- Population Pyknosed Nuclei (%) [6]: 7%
- Population Tubulin-Different-Phenotype (%) [6]: 4%
- Total Cell Count [6]: 93
- Population Apoptotic (%) [7]: 25%
- Population Fragmented Nuclei (%) [7]: 13%
- Population Healthy Nuclei (%) [7]: 76%
- Population Hoechst High Intensity Objects (%) [7]: 6%
- Population Membrane Permeable-Phenotype (%) [7]: 8%
- Population Mitochondria Different-Phenotype (%) [7]: 7%
- Population Mitotic Cells (%) [7]: 75%
- Population Normal (%) [7]: 93%
- Population Pyknosed Nuclei (%) [7]: 9%
- Population Tubulin-Different-Phenotype (%) [7]: 9%
- Total Cell Count [7]: 204
- Population Apoptotic (%) [8]: 28%
- Population Fragmented Nuclei (%) [8]: 8%
- Population Healthy Nuclei (%) [8]: 79%
- Population Hoechst High Intensity Objects (%) [8]: 7%
- Population Mitochondria Different-Phenotype (%) [8]: 4%
- Population Mitotic Cells (%) [8]: 71%
- Population Normal (%) [8]: 92%
- Population Pyknosed Nuclei (%) [8]: 11%
- Population Tubulin-Different-Phenotype (%) [8]: 23%
- Total Cell Count [8]: 74
- Population Apoptotic (%) [9]: 41%
- Population Fragmented Nuclei (%) [9]: 4%
- Population Healthy Nuclei (%) [9]: 89%
- Population Hoechst High Intensity Objects (%) [9]: 3%
- Population Membrane Permeable-Phenotype (%) [9]: 4%
- Population Mitochondria Different-Phenotype (%) [9]: 8%
- Population Mitotic Cells (%) [9]: 58%
- Population Normal (%) [9]: 96%
- Population Pyknosed Nuclei (%) [9]: 5%
- Population Tubulin-Different-Phenotype (%) [9]: 11%
- Total Cell Count [9]: 129
- Population Apoptotic (%) [10]: 0%
- Population Fragmented Nuclei (%) [10]: 10%
- Population Healthy Nuclei (%) [10]: 87%
- Population Hoechst High Intensity Objects (%) [10]: 7%
- Population Membrane Permeable-Phenotype (%) [10]: 1%
- Population Mitochondria Different-Phenotype (%) [10]: 5%
- Population Mitotic Cells (%) [10]: 100%
- Population Normal (%) [10]: 92%
- Population Pyknosed Nuclei (%) [10]: 2%
- Population Tubulin-Different-Phenotype (%) [10]: 7%
- Total Cell Count [10]: 89
- Population Apoptotic (%) [11]: 40%
- Population Fragmented Nuclei (%) [11]: 12%
- Population Healthy Nuclei (%) [11]: 78%
- Population Hoechst High Intensity Objects (%) [11]: 4%
- Population Membrane Permeable-Phenotype (%) [11]: 3%
- Population Mitochondria Different-Phenotype (%) [11]: 5%
- Population Mitotic Cells (%) [11]: 60%
- Population Normal (%) [11]: 95%
- Population Pyknosed Nuclei (%) [11]: 8%
- Population Tubulin-Different-Phenotype (%) [11]: 4%
- Total Cell Count [11]: 300
- Population Apoptotic (%) [12]: 33%
- Population Fragmented Nuclei (%) [12]: 3%
- Population Healthy Nuclei (%) [12]: 89%
- Population Hoechst High Intensity Objects (%) [12]: 7%
- Population Membrane Permeable-Phenotype (%) [12]: 6%
- Population Mitochondria Different-Phenotype (%) [12]: 6%
- Population Mitotic Cells (%) [12]: 66%
- Population Normal (%) [12]: 92%
- Population Pyknosed Nuclei (%) [12]: 7%
- Population Tubulin-Different-Phenotype (%) [12]: 21%
- Total Cell Count [12]: 96
